Source: ChEMBL document CHEMBL2086252, “Syntheses and evaluation of anticonvulsant activity of novel branched alkyl carbamates” (J Med Chem, 2012)
Active and inactive are the calls of the source. The rule behind the calls is not given here.

Columns and labels:
Rattus norvegicus [1] = test: Anticonvulsant activity in ip dosed Sprague-Dawley albino rat assessed as protection against pilocarpine-induced status epilepticus after 0.5 hrs; assay type: functional
Procedure, shortened: (§1)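 Pilocarpine status epilepticus model in rats. Number and severity of convulsive seizures were observed behaviourally.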

Mus musculus [2] = test: Anticonvulsant activity in albino CF1 mouse assessed as protection against subcutaneous metrazol-induced seizures at 30 mg/kg, ip after 4 hrs; assay type: functional, organism-based; parameters: dose 30 mg/kg
Procedure, shortened: (§2)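 Mice dosed ip at 30, 100 or 300 mg/kg, then tested 0.5 h and 4 h after administration in the MES or scMet test. Protection was recorded as animals protected over animals tested. Neurotoxicity was recorded as motor impairment or sedation, as animals affected over animals tested.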

Rattus norvegicus [3] = test: Protective index, ratio of TD50 for po dosed Sprague-Dawley albino rat by rotarod test to ED50 for po dosed Sprague-Dawley albino rat by maximal electroshock seizures test; assay type: functional
Procedure, shortened: (§3)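 Protective index calculated as TD50/ED50, with TD50 and ED50 taken from the same species and dosing route.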

Mus musculus [4] = test: Anticonvulsant activity in albino CF1 mouse assessed as protection against subcutaneous metrazol-induced seizures at 100 mg/kg, ip after 0.5 hrs; assay type: functional, organism-based; parameters: dose 100 mg/kg; procedure, shortened: as §2
Mus musculus [5] = test: Anticonvulsant activity in albino CF1 mouse assessed as protection against maximal electroshock-induced seizures at 100 mg/kg, ip after 4 hrs; assay type: functional, organism-based; parameters: dose 100 mg/kg; procedure, shortened: as §2
Rattus norvegicus [6] = test: Neurotoxicity in pilocarpine-induced status epilepticus Sprague-Dawley albino rat model assessed as minimal motor impairment at 300 mg/kg, ip after 4 hrs by rotarod test; assay type: toxicity, organism-based; parameters: dose 300 mg/kg, route intraperitoneal; details: in vivo
Procedure, shortened: (§4)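 Rat pilocarpine status epilepticus model: test carbamate given at 0 or 30 min after the first observed Racine stage 3 motor seizure, which marks SE onset. Neurotoxicity was scored within the same model.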

Rattus norvegicus [7] = test: Anticonvulsant activity in po dosed Sprague-Dawley albino rat assessed as protection against maximal electroshock-induced seizures; assay type: functional
Procedure, shortened: (§5)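 Quantitative testing: rats dosed orally or ip in MES and scMet tests, and mice dosed ip, including the 6 Hz (32 mA) psychomotor seizure test. ED50 and TD50 were reported in mg/kg with ranges in parentheses. Protective index was calculated as TD50/ED50.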

Mus musculus [8] = test: Neurotoxicity in albino CF1 mouse assessed as minimal motor impairment at 300 mg/kg, ip after 4 hrs by rotarod test; assay type: toxicity, organism-based; parameters: dose 300 mg/kg, route intraperitoneal; details: in vivo; procedure, shortened: as §2
Mus musculus [9] = test: Anticonvulsant activity in albino CF1 mouse assessed as protection against maximal electroshock-induced seizures at 100 mg/kg, ip after 0.5 hrs; assay type: functional, organism-based; parameters: dose 100 mg/kg; procedure, shortened: as §2
Rattus norvegicus [10] = test: Neurotoxicity in pilocarpine-induced status epilepticus Sprague-Dawley albino rat model assessed as minimal motor impairment at 30 mg/kg, ip after 2 hrs by rotarod test; assay type: toxicity, organism-based; parameters: dose 30 mg/kg, route intraperitoneal; details: in vivo; procedure, shortened: as §4
Mus musculus [11] = test: Anticonvulsant activity in albino CF1 mouse assessed as protection against maximal electroshock-induced seizures at 30 mg/kg, ip after 4 hrs; assay type: functional, organism-based; parameters: dose 30 mg/kg; procedure, shortened: as §2
Mus musculus [12] = test: Anticonvulsant activity in albino CF1 mouse assessed as protection against maximal electroshock-induced seizures at 300 mg/kg, ip after 4 hrs; assay type: functional, organism-based; parameters: dose 300 mg/kg; procedure, shortened: as §2
Mus musculus [13] = test: Anticonvulsant activity in albino CF1 mouse assessed as protection against maximal electroshock-induced seizures at 300 mg/kg, ip after 0.5 hrs; assay type: functional, organism-based; parameters: dose 300 mg/kg; procedure, shortened: as §2
Rattus norvegicus [14] = test: Neurotoxicity in pilocarpine-induced status epilepticus Sprague-Dawley albino rat model assessed as minimal motor impairment at 100 mg/kg, ip after 0.5 hrs by rotarod test; assay type: toxicity, organism-based; parameters: dose 100 mg/kg, route intraperitoneal; details: in vivo
Rattus norvegicus [15] = test: Neurotoxicity in pilocarpine-induced status epilepticus Sprague-Dawley albino rat model assessed as minimal motor impairment at 100 mg/kg, ip after 0.25 hr by rotarod test; assay type: toxicity, organism-based; parameters: dose 100 mg/kg, route intraperitoneal; details: in vivo
Mus musculus [16] = test: Anticonvulsant activity in albino CF1 mouse assessed as protection against subcutaneous metrazol-induced seizures at 100 mg/kg, ip after 4 hrs; assay type: functional, organism-based; parameters: dose 100 mg/kg; procedure, shortened: as §2
Rattus norvegicus [17] = test: Neurotoxicity in pilocarpine-induced status epilepticus Sprague-Dawley albino rat model assessed as minimal motor impairment at 100 mg/kg, ip after 2 hrs by rotarod test; assay type: toxicity, organism-based; parameters: dose 100 mg/kg, route intraperitoneal; details: in vivo
Mus musculus [18] = test: Anticonvulsant activity in albino CF1 mouse assessed as protection against maximal electroshock-induced seizures at 30 mg/kg, ip after 0.5 hrs; assay type: functional, organism-based; parameters: dose 30 mg/kg; procedure, shortened: as §2
Rattus norvegicus [19] = test: Neurotoxicity in pilocarpine-induced status epilepticus Sprague-Dawley albino rat model assessed as minimal motor impairment at 300 mg/kg, ip after 2 hrs by rotarod test; assay type: toxicity, organism-based; parameters: dose 300 mg/kg, route intraperitoneal; details: in vivo; procedure, shortened: as §4
Rattus norvegicus [20] = test: Neurotoxicity in pilocarpine-induced status epilepticus Sprague-Dawley albino rat model assessed as minimal motor impairment at 300 mg/kg, ip after 0.25 hr by rotarod test; assay type: toxicity, organism-based; parameters: dose 300 mg/kg, route intraperitoneal; details: in vivo; procedure, shortened: as §4
Mus musculus [21] = test: Neurotoxicity in albino CF1 mouse assessed as minimal motor impairment at 30 mg/kg, ip after 0.5 hrs by rotarod test; assay type: toxicity, organism-based; parameters: dose 30 mg/kg, route intraperitoneal; details: in vivo; procedure, shortened: as §2
Rattus norvegicus [22] = test: Anticonvulsant activity in Sprague-Dawley albino rat assessed as protection against maximal electroshock-induced seizures at 30 mg/kg, po after 1 hr; assay type: functional, organism-based; parameters: dose 30 mg/kg
Procedure, shortened: (§6)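 Rats dosed orally. Anti-MES protection was scored as animals protected over animals tested at each time after dosing. Neurotoxicity was scored as motor impairment or sedation, as animals affected over animals tested.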

Mus musculus [23] = test: Anticonvulsant activity in albino CF1 mouse assessed as protection against subcutaneous metrazol-induced seizures at 30 mg/kg, ip after 0.5 hrs; assay type: functional, organism-based; parameters: dose 30 mg/kg; procedure, shortened: as §2
Rattus norvegicus [24] = test: Neurotoxicity in pilocarpine-induced status epilepticus Sprague-Dawley albino rat model assessed as minimal motor impairment at 30 mg/kg, ip after 0.5 hrs by rotarod test; assay type: toxicity, organism-based; parameters: dose 30 mg/kg, route intraperitoneal; details: in vivo; procedure, shortened: as §4
Mus musculus [25] = test: Neurotoxicity in albino CF1 mouse assessed as minimal motor impairment at 100 mg/kg, ip after 4 hrs by rotarod test; assay type: toxicity, organism-based; parameters: dose 100 mg/kg, route intraperitoneal; details: in vivo; procedure, shortened: as §2
Rattus norvegicus [26] = test: Neurotoxicity in pilocarpine-induced status epilepticus Sprague-Dawley albino rat model assessed as minimal motor impairment at 30 mg/kg, ip after 4 hrs by rotarod test; assay type: toxicity, organism-based; parameters: dose 30 mg/kg, route intraperitoneal; details: in vivo; procedure, shortened: as §4
Rattus norvegicus [27] = test: Neurotoxicity in Sprague-Dawley albino rat assessed as minimal motor impairment at 30 mg/kg, po by rotarod test; assay type: toxicity, organism-based; parameters: dose 30 mg/kg, route oral; details: in vivo; procedure, shortened: as §6
Mus musculus [28] = test: Neurotoxicity in albino CF1 mouse assessed as minimal motor impairment at 30 mg/kg, ip after 4 hrs by rotarod test; assay type: toxicity, organism-based; parameters: dose 30 mg/kg, route intraperitoneal; details: in vivo; procedure, shortened: as §2
Rattus norvegicus [29] = test: Anticonvulsant activity in po dosed Sprague-Dawley albino rat assessed as protection against subcutaneous metrazol-induced seizures; assay type: functional; procedure, shortened: as §5
Mus musculus [30] = test: Anticonvulsant activity in albino CF1 mouse assessed as protection against subcutaneous metrazol-induced seizures at 300 mg/kg, ip after 0.5 hrs; assay type: functional, organism-based; parameters: dose 300 mg/kg; procedure, shortened: as §2
[31] = Neurotoxicity in po dosed Sprague-Dawley albino rat assessed as minimal motor impairment by rotarod test; assay type: toxicity, organism-based; details: in vivo
Procedure, shortened: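 Rats dosed orally; 4 rats per time point after dosing. Neurotoxicity was scored as motor impairment or sedation and reported as number of animals affected over number tested.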

Rattus norvegicus [32] = test: Neurotoxicity in pilocarpine-induced status epilepticus Sprague-Dawley albino rat model assessed as minimal motor impairment at 100 mg/kg, ip after 4 hrs by rotarod test; assay type: toxicity, organism-based; parameters: dose 100 mg/kg, route intraperitoneal; details: in vivo
Rattus norvegicus [33] = test: Neurotoxicity in pilocarpine-induced status epilepticus Sprague-Dawley albino rat model assessed as minimal motor impairment at 30 mg/kg, ip after 1 hr by rotarod test; assay type: toxicity, organism-based; parameters: dose 30 mg/kg, route intraperitoneal; details: in vivo; procedure, shortened: as §4
Rattus norvegicus [34] = test: Protective index, ratio of TD50 for po dosed Sprague-Dawley albino rat by rotarod test to ED50 for po dosed Sprague-Dawley albino rat by subcutaneous metrazol seizures test; assay type: functional; procedure, shortened: as §3
Rattus norvegicus [35] = test: Neurotoxicity in pilocarpine-induced status epilepticus Sprague-Dawley albino rat model assessed as minimal motor impairment at 300 mg/kg, ip after 1 hr by rotarod test; assay type: toxicity, organism-based; parameters: dose 300 mg/kg, route intraperitoneal; details: in vivo; procedure, shortened: as §4
Mus musculus [36] = test: Anticonvulsant activity in albino CF1 mouse assessed as protection against subcutaneous metrazol-induced seizures at 300 mg/kg, ip after 4 hrs; assay type: functional, organism-based; parameters: dose 300 mg/kg; procedure, shortened: as §2
Rattus norvegicus [37] = test: Neurotoxicity in pilocarpine-induced status epilepticus Sprague-Dawley albino rat model assessed as minimal motor impairment at 30 mg/kg, ip after 0.25 hr by rotarod test; assay type: toxicity, organism-based; parameters: dose 30 mg/kg, route intraperitoneal; details: in vivo; procedure, shortened: as §4
Rattus norvegicus [38] = test: Neurotoxicity in pilocarpine-induced status epilepticus Sprague-Dawley albino rat model assessed as minimal motor impairment at 300 mg/kg, ip after 0.5 hrs by rotarod test; assay type: toxicity, organism-based; parameters: dose 300 mg/kg, route intraperitoneal; details: in vivo; procedure, shortened: as §4
Rattus norvegicus [39] = test: Anticonvulsant activity in Sprague-Dawley albino rat assessed as protection against maximal electroshock-induced seizures at 30 mg/kg, po after 4 hrs; assay type: functional, organism-based; parameters: dose 30 mg/kg; procedure, shortened: as §6
Rattus norvegicus [40] = test: Anticonvulsant activity in Sprague-Dawley albino rat assessed as protection against pilocarpine-induced status epilepticus at 65 mg/kg, ip; assay type: functional, organism-based; parameters: dose 65 mg/kg; procedure, shortened: as §1
Rattus norvegicus [41] = test: Anticonvulsant activity in Sprague-Dawley albino rat assessed as protection against maximal electroshock-induced seizures at 30 mg/kg, po after 2 hrs; assay type: functional, organism-based; parameters: dose 30 mg/kg; procedure, shortened: as §6

CCC(C)C(CC)COC(N)=O (racemic)
ED50 (Rattus norvegicus [1]): 96 mg/kg | ED97 (Rattus norvegicus [1]): 174 mg/kg | Activity (Mus musculus [2]): inactive | Ratio TD50/ED50 (Rattus norvegicus [3]): 5.5 | Activity (Mus musculus [4]): Active | Activity (Mus musculus [5]): inactive | Activity (Rattus norvegicus [6]): Non-toxic | ED50 (Rattus norvegicus [7]): 52 mg/kg | Activity (Mus musculus [8]): Non-toxic | Activity (Mus musculus [9]): Active | Activity (Rattus norvegicus [10]): Toxic | Activity (Mus musculus [11]): inactive | Activity (Mus musculus [12]): inactive | Activity (Mus musculus [13]): Active | Activity (Rattus norvegicus [14]): Toxic | Activity (Rattus norvegicus [15]): Toxic | Activity (Mus musculus [16]): inactive | Activity (Rattus norvegicus [17]): Toxic | Activity (Mus musculus [18]): inactive | Activity (Rattus norvegicus [19]): Non-toxic | Activity (Rattus norvegicus [20]): Toxic | Activity (Mus musculus [21]): Non-toxic | Activity (Rattus norvegicus [22]): inactive | Activity (Mus musculus [23]): inactive | Activity (Rattus norvegicus [24]): Non-toxic | Activity (Mus musculus [25]): Non-toxic | Activity (Rattus norvegicus [26]): Toxic | Activity (Rattus norvegicus [27]): Non-toxic | Activity (Mus musculus [28]): Non-toxic | ED50 (Rattus norvegicus [29]): 68 mg/kg | Activity (Mus musculus [30]): Active | TD50 [31]: 291 mg/kg | Activity (Rattus norvegicus [32]): Toxic | Activity (Rattus norvegicus [33]): Non-toxic | Ratio TD50/ED50 (Rattus norvegicus [34]): 4.3 | Activity (Rattus norvegicus [35]): Toxic | Activity (Mus musculus [36]): inactive | Activity (Rattus norvegicus [37]): Non-toxic | Activity (Rattus norvegicus [38]): Toxic | Activity (Rattus norvegicus [39]): inactive | Activity (Rattus norvegicus [40]): Active | Activity (Rattus norvegicus [41]): inactive
